Assay outcomes (PubChem BioAssay)
ADAM17 inh: ADAM17 inhibitors, primary screen, biochemical, QFRET | Disintegrin and metalloproteinase domain-containing protein 17 (Homo sapiens), P78536 | recombinant ADAM17, EDANS/DABCYL FRET peptide cleavage | inhibition, % at 6.95 µM | 0.83% of 370,000 active;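 active = inhibition above the mean of compounds lying between control limits plus 3 SD, set per campaign, cut at about 8.5% in these data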;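 also: 0% = DMSO-only wells as the low control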
NR2E3 ag-1: inhibitors of NR2E3-RetCOR corepressor binding, primary screen, NR2E3 agonist project, biochemical, TR-FRET, GST-NR2E3, biotin-RetCOR. AID 2300, 2010. Photoreceptor-specific nuclear receptor (Homo sapiens), Q9Y5X4. 1536-well. 0.12% of 320,000 active. inhibition of corepressor binding, % at 4.78 µM;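 active = percent inhibition above the cutoff of mean plus 3 SD of all tested compounds, set per screening campaign, cut at about 20% in these data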;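 also: 0% = DMSO wells and 100% = biotin wells as full block of FRET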
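Format: 1536-well format; test system: GST-NR2E3 and biotin-RetCOR proteins; read-out basis: percent inhibition of TR-FRET ratio; timing: 5 h incubation at 4 °C; detection: time-resolved FRET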
ADAM10 inh: human ADAM10 inhibitors, primary screen, biochemical, QFRET, HTS | inhibition, % at 7 µM | Disintegrin and metalloproteinase domain-containing protein 10 (Homo sapiens), O14672 | recombinant ADAM10, EDANS/DABCYL FRET peptide cleavage, 3 h | 0.62% of 370,000 active;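 active = inhibition above a per-campaign cutoff equal to the mean of compounds falling between control-based bounds plus 3 SD, cut at about 20% in these data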;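 also: 0% = DMSO wells while the 100% control is not disclosed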
Target sequence (O14672 214-748 limits assumed): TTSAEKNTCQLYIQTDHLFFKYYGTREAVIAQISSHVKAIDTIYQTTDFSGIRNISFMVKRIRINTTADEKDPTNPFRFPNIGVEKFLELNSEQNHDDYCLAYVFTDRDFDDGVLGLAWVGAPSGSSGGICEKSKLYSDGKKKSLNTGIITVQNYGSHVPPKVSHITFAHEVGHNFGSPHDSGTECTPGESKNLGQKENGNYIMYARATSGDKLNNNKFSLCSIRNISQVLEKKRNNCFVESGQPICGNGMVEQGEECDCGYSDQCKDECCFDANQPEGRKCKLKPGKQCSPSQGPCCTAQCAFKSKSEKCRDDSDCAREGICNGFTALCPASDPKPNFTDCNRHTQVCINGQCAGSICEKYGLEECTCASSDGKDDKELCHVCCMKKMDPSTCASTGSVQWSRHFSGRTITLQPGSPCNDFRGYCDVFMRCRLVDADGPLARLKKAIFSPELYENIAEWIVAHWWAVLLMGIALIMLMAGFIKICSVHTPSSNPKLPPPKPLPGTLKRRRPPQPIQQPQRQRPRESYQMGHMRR
GASC-1 inh: inhibitors of GASC-1 histone demethylase, primary screen, biochemical, fluorescence, DELFIA europium. Lysine-specific demethylase 4C (Homo sapiens), Q9H3R0. GST-JMJD2C(1-420) H3K9me3 demethylation. inhibition, % at 2.35 µM. 0.069% of 330,000 active. AID 2099, 2009;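 active = more than half of a compound's replicate wells show inhibition beyond 50%, single wells judged on their own value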;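 also: signal counts dimethyl H3K9 product captured on neutravidin plate; 0% = median of DMSO wells and 100% = 0.3 times that DMSO median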
proKLK7 act: proKLK7 zymogen activators, primary screen, biochemical, fluorescence intensity. Kallikrein-7 (Homo sapiens), P49862. purified proKLK7, EDANS-DABCYL substrate fluorescence; 100% is mature enzyme control, 0% vehicle. activation, % at 7 µM. 0.9% of 370,000 active. AID 652039, 2013;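 active = activation above the mean of all tested compounds plus 3 SD, computed per campaign excluding outliers beyond control limits, cut at about 13% in these data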
NR2E3 ag-2: NR2E3 agonists in two-hybrid cells, primary screen, cell-based, luminescence, CHO-S, Gal4-NCOR/VP16-NR2E3 | Photoreceptor-specific nuclear receptor (Homo sapiens), Q9Y5X4 | inhibition of corepressor binding, % at 3.98 µM | 0.35% of 360,000 active | AID 602229, 2012 | luciferase;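 active = inhibition above the mean of all tested compounds plus 3 SD, cut at about 70% in these data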;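 also: 0% = DMSO with NR2E3 transfected cells and 100% = cells lacking NR2E3 construct; higher means lower luciferase signal from less NR2E3 corepressor binding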
KLK7 act conf: proKLK7 zymogen activators, confirmation, biochemical, fluorescence intensity, triplicate; shares compounds with proKLK7 act; 68% of 3,200 active; purified proKLK7, EDANS-DABCYL substrate fluorescence; scaled: vehicle 0, mature enzyme 100; AID 686949, 2013; activation, % at 7 µM;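 active = activation, as change over the incubation, above the mean of all tested compounds plus 3 SD, cut at about 13% in these data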
EDANS interfere: EDANS-DABCYL substrate optical interference, artefact control for kallikrein-7 zymogen activator project, biochemical, fluorescence intensity, high throughput. shares compounds with proKLK7 act. no enzyme, 4 h; solvent 0%, active enzyme control 100%. activation, % at 7 µM. 80% of 3,200 active. AID 686952, 2013;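 active = activation above the all-compound mean plus 3 SD, ignoring values outside control-based bounds, cut at about 4.8% in these data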;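 also: value is the 4 h activation minus the activation read at time zero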
Numbers without * were called inactive; i = inactive; · = no result given. An excerpt weighted towards active compounds, which were near 2.5% of everything screened.

SMILES	ADAM17 inh	NR2E3 ag-1	ADAM10 inh	GASC-1 inh	proKLK7 act	NR2E3 ag-2	KLK7 act conf	EDANS interfere
O=C(Nc1nc(-c2ccc3c(c2)OCO3)cs1)C1COc2ccccc2O1 (stereo unspecified)	6	5	12	-4	0	-29	·	·
CSC[C@H](NC(=O)COc1cc2c(c3oc(=O)c(C)c(C)c13)CCC(C)(C)O2)C(=O)O	i	3	i	-2	60*	-3	62*	70*
COc1ccc(NC(=O)CN2C(=O)NC3(CCCCCCC3)C2=O)cc1	-4	·	-4	·	0	-9	·	·
O=C(O)c1cc2nccc(-c3ccco3)n2n1	-90	-5	-243	-5	18*	-9	23*	22*
CC(C)(C)OC(=O)N[C@H](C(=O)OC(C)(C)C)c1ccc2c(c1)OCO2	5	1	12	11	0	-21	·	·
Cc1ccccc1Nc1nc(N)nc(COC(=O)c2ccccc2)n1	-1	-2	5	-5	0	-8	·	·
CCCCC(=O)N(C)c1c(CC)nc2c(OCCC3CCCCC3)cccn12	2	·	-4	·	0	7	·	·
O=C1c2ccccc2NC(c2ccncc2)N1c1ccccn1 (stereo unspecified)	-339	1	i	11	36*	-16	18*	29*
CCCc1cc(NCc2ccccn2)n2c(nc3ccccc32)c1C#N	-78	-1	-267	17	-6	-36	·	·
CC(=O)Nc1ccc(S(=O)(=O)Nc2nc3ccccc3nc2-n2ccc(=NC(=O)c3ccc(F)cc3)cc2)cc1	-8	0	-16	3	81*	-2	96*	87*
CC(C)(C)N1C(=O)c2ccccc2NC(=O)C1C(=O)NCCc1ccccc1F (stereo unspecified)	-11	·	-33	·	0	·	·	·
N=C1/C(=C/c2cccn2Cc2ccc(F)cc2)C(=O)N=C2SC=CN12	-4	1	-16	1	28*	-1	10	5.6*
CCOC(=O)CC(=O)CSc1nc2c(cc1C#N)CCCCC2	-29	4	-90	7	29*	-119	59*	62*
COCCCNC(=O)c1cc2c(-c3cccc(OC)c3)nn(C)c2s1	-125	-2	-333	-8	2	-32	·	·
COC(=O)c1ccc2c(c1)C(C)(C)C(/C=C/c1ccc(O)cc1)=[N+]2C	-42	5	-56	3	25*	42	0	2
CC(=O)c1ccc(-c2ccc(C(=O)N3CCC(C(N)=O)CC3)o2)cc1	i	-4	i	0	24*	-18	27*	29*
CC1CCN(c2ccc(C(=O)O)cc2NS(=O)(=O)c2ccc(Cl)s2)CC1	-1	·	-6	·	0	·	·	·
CC[C@]12c3[nH]c4cc(-c5ccco5)ccc4c3CCN1C(=O)[C@@H](CC(=O)NCCCOC)C[C@@H]2C(=O)N1CCN(C(=O)c2ccco2)CC1	-202	·	i	·	137*	-12	103*	124*
O=Cc1cn(-c2ccccc2)nc1-c1cc2cc(O)ccc2oc1=O	-73	4	-248	-1	197*	5	561*	549*
COc1cc(-c2nc3ccc(N4CCN(C)CC4)cc3[nH]2)cc(OC)c1OC	i	0	i	-3	81*	-12	64*	70*
